Experimental data published in ChEMBL document CHEMBL4513216, “Probing the Open Global Health Chemical Diversity Library for Multistage-Active Starting Points for Next-Generation Antimalarials” (ACS Infect Dis, 2020).

Assay: Toxicity liver stage against HepG2, at 10uM
Assay type: cell-based
Design: test concentration 10 uM, cell line HepG2-A16-CD81EGFP
Details: human, HepG2-A16-CD81EGFP cells; read-out: INHIBITION
In short: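 Uninfected HepG2-A16-CD81EGFP cells, 3 × 10^3 per well, 1536-well, plated on prespotted compound at 10 μM final, parasite-free screening media added to match infected plates; puromycin 10 μM positive, DMSO 0.5% negative; run in parallel with 48 h PbLuc assay at 37 °C, 5% CO2; viability by CellTiter-Glo luminescence, normalized to controls.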

SMILES | cytotoxicity at 10 µM
CC(C)c1cc(C(=O)NCCN2CCOCC2)nc(N2CCCC2)n1 | 8.82%
O=C(Cc1ccsc1)N1CCC(Cn2cc(CCO)nn2)CC1 | 1.67%
CNc1oc(-c2ccc(OC)c(S(=O)(=O)N3CCCC3)c2)nc1C#N | 3.33%
CN1C[C@@H](n2cnc(-c3ccccc3)c2-c2ccccn2)C[C@H]1C(=O)O | 0.322%
c1nc2c(c(N3CCOC(Cn4cncn4)C3)n1)CCC2 (centres undefined) | 14.5%
Cn1ccc(C(=O)NCc2ccccc2Cn2ccnc2)cc1=O | 9.42%
CC(=O)N1CCC(c2c(CN(C)C)cnc3cc(C)nn23)CC1 | 2.54%
O=C(NCC(Cc1cccc(F)c1)N1CCCC1=O)c1ccc(=O)[nH]n1 (centres undefined) | -0.634%
O=C(O)c1nn(CC2CC2)c2c1CN(S(=O)(=O)c1cccnc1)CC2 | 3.16%
Cc1cc(N2CCC(Cc3ccccc3)CC2)ncn1 | 3.51%
CCCc1cc(C(=O)N[C@@H]2CC[C@@H](N3CCOCC3)[C@@H]2O)no1 | -3.59%
CCc1nc2c(s1)C(N(C)C(=O)c1csnn1)CCC2 (centres undefined) | -3.71%
O=C(NCc1ccnc(OCC(F)(F)F)c1)NCC1COCCO1 (centres undefined) | 1.81%
CNc1nc2c(c(C(=O)N3CCCC3)n1)CN(Cc1ccco1)CC2 | -113%
Cc1cc(C)c2c(c1)NC(=O)C2CC(=O)O (centres undefined) | 9.13%
OCCN1CCN(CC2(O)CCCCC2)CC1 | 3.66%
C[C@@H](O)CNC(=O)c1nc(CC(=O)Nc2ccccc2)no1 | 7.49%
Cc1cc(C)c2cc(CNC3CCCCC3)c3nn(C)c(=O)n3c2c1 | -4.55%
Cc1nn(C)c(C)c1CNCc1ccnc(N2CCOCC2)c1 | 0.626%
Cc1nsc(NC(=O)N2CCCC2C)n1 (centres undefined) | -38.7%
COCc1cc(CNC(=O)c2c(C)c(C)cc(C)c2C)n[nH]1 | -6.65%
Cn1cnnc1S(=O)(=O)Cc1cc(Cl)c2c(c1)OCCO2 | -44.7%

SMILES | cytotoxicity at 10 µM
COCCc1noc(CN2CCCc3cccc(OC)c32)n1 | 5.52%
CN(C)C1CN(C(=O)Nc2cccc(OC(F)F)c2)C1 | -0.317%
CCOc1ncccc1CNS(=O)(=O)c1ccc2c(c1)CCO2 | 7.95%
Cc1noc(C(C)Nc2ccc(N3CCOCC3)cc2C)n1 (centres undefined) | -3.92%
CC(C)c1cc(NC(=O)CN2CCc3c(nc(C(C)C)n3C)C2)on1 | -12.3%
Cc1cccc(CN2CCn3cc(CNC(=O)CC4CC4)nc3C2)n1 | -73.2%
CCC(CC)C(=O)N1CCC2(C1)CN(c1ccccc1)C(=O)CN2C (centres undefined) | 3.5%
CCOCC(=O)NCCc1nc(C2CC2)cc(C(F)(F)F)n1 | 1.01%
CC(C)CNC(=O)C1=NOC2(CCN(Cc3ccoc3)C2)C1 (centres undefined) | -3.42%
CN(C)C(=O)C1CN(Cc2ccsc2)CCN(S(C)(=O)=O)C1 (centres undefined) | 14.4%
CC(C)(C)c1coc([C@@H]2COCCN2Cc2cnc3ccccc3c2)n1 | 10.9%
CCCC(C)NC(=O)CCN1C(=O)CCc2cc(F)ccc21 (centres undefined) | 8.17%
N#CCc1ccc(NC(=O)CNc2ccc(Br)cc2F)cc1 | 0.997%
N#Cc1cccnc1N1CCCN(C(=O)CCn2cncn2)CC1 | 0.111%
CN1CCO[C@@H]2CN(S(=O)(=O)c3ccccc3F)CC[C@@H]2C1 | 1.35%
Cc1nc(CO[C@@H]2CN(Cc3ccco3)[C@@H]3COC[C@@H]32)cs1 | 5.66%
CS(=O)(=O)N1Cc2ccccc2CC2(CCN(Cc3ccccc3)C2)C1 (centres undefined) | 7.38%
Cc1cnc(CNC(=O)c2cc3c(s2)CCN3S(C)(=O)=O)cn1 | 2.22%
Cc1cc2nc(C(C)C)cc(N3CCC(N(C)C)C3)n2n1 (centres undefined) | -3.88%
O=C(NCCn1cnnc1C1CC1)c1c(O)cc(F)cc1F | -1.88%
O=C(NCC(O)COc1ccc(F)cc1)C1(c2ccc(F)cc2)CC1 (centres undefined) | 2.71%
CC(C)c1nc2n(n1)CC(NCc1nc(-c3ccccn3)no1)CC2 (centres undefined) | -5.08%

SMILES | cytotoxicity at 10 µM
CO[C@H]1CN(Cc2ccccc2F)C[C@@]12CCCO2 | -8.19%
Cc1ccc2oc(CNC(C)c3nnc4n3CCCC4)cc2c1 (centres undefined) | -17.9%
O=C(NCCNC(=O)c1scnc1Cl)c1ccccc1Cl | -0.524%
Cc1nc2c(c(N(C)C)n1)CCN(C(=O)c1sccc1S(N)(=O)=O)C2 | -2.29%
CCCc1noc(CN2CCCC2c2ccsc2)n1 (centres undefined) | -18.8%
CCS(=O)(=O)c1ncc(CN2CCOCC2)n1CCCc1ccccc1 | 7.57%
CCc1nc(NCc2ccccn2)c2c(n1)c(C)nn2C | 8.92%
Cc1nn(C)c2c(=O)n(C(C)C)c(NCCc3ccccc3)nc12 | 65.3%
O=C(C[S+]([O-])Cc1c(Cl)cccc1Cl)N1CCc2sccc2C1 (centres undefined) | -7.23%
CN(CCc1ccc2c(c1)CCO2)CC1CCS(=O)(=O)C1 (centres undefined) | 7.33%
O=C(Nc1nnn[nH]1)c1ccc(-n2cccc2)c(F)c1 | -1.63%
COCCOCC(=O)N1CCC(c2ccccc2F)C1 (centres undefined) | -6.45%
CN(C)C(CNc1c(NCc2ccco2)c(=O)c1=O)c1ccccc1 (centres undefined) | 5.16%
CNc1oc(-c2cc(S(=O)(=O)N3CCCCCC3)c(C)o2)nc1C#N | -5.28%
CC(C)N(C)[C@@H]1CCN(Cc2ccco2)[C@H]1Cc1ccccc1 | -7.92%
CCCC(=O)NCC(Cc1cccc(F)c1)N1CCCC1=O (centres undefined) | -2.91%
CCc1cc(NC(=O)C2CCCN(C(=O)c3ccncc3)C2)[nH]n1 (centres undefined) | -8.18%
c1cnc(N2CCCC3(CCN(Cc4ccsc4)C3)C2)nc1 (centres undefined) | -83.2%
O=C(CC1CC1)NCc1cc(=O)n2c(n1)CN(Cc1ccoc1)CCC2 | -20.6%
CN1CCC(N(C)C(=O)CCc2ccc(F)c(F)c2)C1=O (centres undefined) | -17.7%
CNC(=O)CC1CCN(C(=O)NCc2coc3ccccc23)CC1 | -11.4%
CCn1ccnc1CN(C)c1nc(-c2ccc(Cl)cc2)nc2c1CNC2 | -12.7%

SMILES | cytotoxicity at 10 µM
Cn1cc(CCC(=O)NCc2ccccc2OC(C)(C)C)cn1 | 6.67%
CC1=NN(CC(=O)N2CC[C@@H]3[C@@H](CCC(=O)N3CC(C)C)C2)CC1 | 0.88%
Fc1cccc(C(NCc2ncc[nH]2)c2ccccn2)c1 (centres undefined) | 3.95%
Cc1cc(C)c(CNC(=O)c2ccc3c(c2)CCC3)c(=O)[nH]1 | 0.983%
CCN(Cc1ccccc1)S(=O)(=O)C1CCS(=O)(=O)CC1 | 5.44%
CC(=O)N1CCC(n2nccc2-c2cnc(N)nc2)CC1 | 1.3%
O=C1OCCN1Cc1cccc(C(F)(F)F)c1F | -0.524%
Cn1cc(N2CCC(Nc3ccc4nccnc4n3)C2=O)cn1 (centres undefined) | -2.47%
Cn1cc(CN2CCn3cc(CNC(=O)C4CCC4)nc3C2)cn1 | -6.66%
NC(=O)CCCNC(=O)Cc1csc(Cc2ccccn2)n1 | -4.56%
Cc1ccc2cccc(C(=O)N3CCN(c4cccnn4)CC3)c2n1 | 1.91%
O=C(Cn1cc(-c2ccccc2)ncc1=O)NC1CCCCC1 | -8.03%
Cc1nc[nH]c1CN1CCn2nc(CN3CC[C@H](F)C3)cc2C1 | 5.01%
O=C(NCC1CCOC1)N1CCN(Cc2ccc3c(c2)CCO3)CC1 (centres undefined) | -4.2%
Cc1nn(C)c(C)c1CN(C)C(=O)c1cc(C(F)(F)F)n(C)n1 | -0.65%
c1cn(Cc2nnc(C3CCN(C4CCNCC4)CC3)n2C2CC2)cn1 | 1.74%
CCN1CCC2(CN(C(C)=O)CC23CCN(C(=O)N(C)C)CC3)C1=O (centres undefined) | 4.88%
CC(CNC(=O)CCCn1cncn1)N1CCc2ccccc2C1 (centres undefined) | -130%
CC(C)NC(=O)N1CCN(CC2CC2)CC2(CC(=O)N(C)C2)C1 (centres undefined) | -1.34%
CC(NC(=O)NCc1cc(Br)cs1)c1ccccn1 (centres undefined) | -17.6%
CC(C)NC(=O)[C@H]1C[C@@H]2[C@@H](C1)OCCN2Cc1ccsc1 | 9.49%
Cc1ccc(N(C)[C@@H]2CC[C@@H]3CN(C(=O)Cc4cccs4)C[C@@H]32)nn1 | -13.5%

SMILES | cytotoxicity at 10 µM
Cc1nn(C)cc1S(=O)(=O)N[C@@H]1CC[C@@H](n2ccnc2C)[C@@H]1O | -3.43%
c1ccc(COC2C[C@@H]3CN(Cc4cccnc4)C[C@@H]3C2)cc1 (some centres undefined) | 2.92%
CC(C)c1nn(C)c(N(C)C)c1CNCCC(=O)N(C)C | -6.02%
COc1cccc2c1OCC(C(=O)NCCCn1nc(C)c(Cl)c1C)C2 (centres undefined) | -4.12%
CCC[C@H]1CN(S(=O)(=O)c2c(C)noc2C)C[C@@H]1N | -0.288%
O=C(CCc1ccc(Br)cc1)NCCc1nnc[nH]1 | 2.7%
CC(=O)N1C[C@H]2CCCN(Cc3ccc(C)o3)[C@H]2C1 | -1.36%
CN(CCNC(=O)c1cnc(-c2ccncc2)nc1)S(C)(=O)=O | 5.23%
COCCNC(=O)Cn1c(-c2ccc(Cl)cc2)nc(C)c(CCO)c1=O | -13.1%
O=C(c1cnccn1)N1C[C@H]2CC[C@@H](C1)N(C(=O)Cc1ccsc1)C2 | -13.3%
COc1ccccc1CN1CCC2(CCC(C(=O)N(C)C)O2)CC1 (centres undefined) | 0.493%
O=C(c1cnccn1)N1CCOC2(CCN(Cc3ccsc3)CC2)C1 | -4.45%
COCCN1C(=O)CCC12CCC(NCc1nccs1)CC2 (centres undefined) | 7.01%
Cc1cc(CNC(=O)N2CCCN(Cc3ccccc3)CC2)no1 | -8.26%
Cn1cncc1C(=O)N1CCCC(c2ccn[nH]2)C1 (centres undefined) | -4.78%
CC(=O)N1CCC2(CC1)CN(C(=O)c1cccc3[nH]ccc13)CCO2 | -149%
COc1cccc(CN(C)Cc2[nH]c3ccccc3c2C)c1O | 3.38%
O=C1CC(c2ccccc2)C2(CCN(Cc3ccccn3)CC2)N1 (centres undefined) | 3.91%
c1cnnc(N2CCCC2CNCc2nc3ccccc3o2)c1 (centres undefined) | -10.9%
CS(=O)(=O)N1CC2(CCN(C3CCCCC3)CC2)Cc2ccccc21 | 4.92%
O=C(NCCNC(=O)c1ccc(Br)cc1)c1ccc(O)cc1 | -0.988%
